Entries after “also recorded” stand apart in the source; their conditions may differ. Blank lines part the entries; values can stand above or below the molecule they belong to.
Experiments:
[1] = molecular target: T1, human recombinant LPA1 receptor (Homo sapiens, UniProt Q92633); assay: Calcium flux assay, antagonism of LPA-induced calcium flux; type: cell-based; conditions: for IC50: read-out: IC50, inhibition of LPA-induced calcium flux, human LPA1-expressing Chem-1 cells, 1 μM Oleoyl LPA
[2] = molecular target: T1, human recombinant LPA1 receptor; assay: Calcium flux assay, LPA1 agonist activity; type: cell-based; conditions: human LPA1-expressing Chem-1 cells; for agonist activity at the LPA1 receptor (calcium flux): 0.0045–10 μM
Summary of the method: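 Chem-1 stable cell line expressing human recombinant LPA1, loaded with Fluo-4 NW. Test compound, the racemic reference or oleoyl-LPA reference agonist was added as an eight-point 3-fold serial dilution starting at 10 μM (0.0045–10 μM), and calcium flux stimulation was measured. The reference agonist's EC80 was derived from its dose-response.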

[3] = molecular target: T2, LPA3 (Homo sapiens, UniProt Q9UBY5); assay: Antagonist activity at LPA3; type: cell-based; conditions: read-out: IC50, antagonist activity at LPA3
T2 sequence (Q9UBY5 1-353): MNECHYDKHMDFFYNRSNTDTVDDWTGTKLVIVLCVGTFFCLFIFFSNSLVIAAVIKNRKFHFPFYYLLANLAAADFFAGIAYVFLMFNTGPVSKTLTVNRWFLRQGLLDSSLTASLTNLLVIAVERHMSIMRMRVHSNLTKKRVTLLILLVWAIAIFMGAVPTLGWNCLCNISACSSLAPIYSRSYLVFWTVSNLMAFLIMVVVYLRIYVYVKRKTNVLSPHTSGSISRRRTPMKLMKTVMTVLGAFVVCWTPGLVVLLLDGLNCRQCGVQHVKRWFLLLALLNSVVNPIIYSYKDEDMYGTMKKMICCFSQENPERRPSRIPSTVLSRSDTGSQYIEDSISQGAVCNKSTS

[4] = tested on: 4T1 cells; assay: Orthotopic 4T1 mammary fat pad model, treatment day 0 to 14; type: in vivo, mouse
[5] = tested on: 4T1 cells; assay: Orthotopic 4T1 model, adjuvant treatment day 15 to 35; type: in vivo, mouse; conditions: 25 or 50 mg/kg per os twice daily after tumor resection at day 14
Summary of the method: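 To count disseminated tumour cells, marrow was flushed from tibias and femurs and plated in complete medium with 6-thioguanine 10 μM, which only the naturally resistant 4T1 cells survive. After two weeks the clones were fixed, stained and counted, and reported as clones/mm2.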

[6] = tested on: 4T1 mouse mammary cancer cells; assay: LPA-induced cell invasion assay; type: cell-based; conditions: LPA 5 μM as chemoattractant; Debio 0719 1 and 5 μM; 24 h
Summary of the method: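 4T1 cells were grown in DMEM with 10% FBS and penicillin/streptomycin at 37°C, 5% CO2. 2×10^5 cells were placed in the upper compartment of Matrigel-coated 8-μm filter chambers with or without test compound. LPA with 1% FBS was in the lower chamber. After 24 h at 37°C, cells that crossed the filter were fixed, stained and counted in 10 random fields (×40) and reported as cells/mm2.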

[7] = Pharmacokinetic study in male CD-1 mice; type: in vivo, mouse
Summary of the method: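 Male CD-1 mice received test compound in 10% DMA, 5% Cremophor EL and 85% saline. It was given either as an intravenous 5 mg/kg bolus into the jugular vein or by oral gavage at 50 mg/kg. Retro-orbital blood was taken into sodium heparin, n=3 per time point. Plasma was spiked with methanol and lovastatin internal standard, vortexed, centrifuged and measured by LC/MS. Parameters are given as means.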

[8] = tested on: breast cancer cell-mediated bone metastases; conditions: treatment of bone metastatic animals; cited from earlier work

T1 sequence (Q92633 whole entry): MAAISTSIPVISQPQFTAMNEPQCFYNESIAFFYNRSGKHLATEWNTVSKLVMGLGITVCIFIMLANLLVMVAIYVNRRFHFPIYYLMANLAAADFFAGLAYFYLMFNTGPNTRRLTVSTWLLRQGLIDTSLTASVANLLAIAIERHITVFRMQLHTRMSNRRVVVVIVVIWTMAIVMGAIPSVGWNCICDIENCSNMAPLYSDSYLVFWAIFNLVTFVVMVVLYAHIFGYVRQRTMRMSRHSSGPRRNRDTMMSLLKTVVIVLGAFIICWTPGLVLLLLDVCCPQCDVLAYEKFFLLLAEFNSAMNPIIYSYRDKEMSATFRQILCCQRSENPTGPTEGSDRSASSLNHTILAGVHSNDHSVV

IC50 [1]: 2800 nM
agonist activity at the LPA1 receptor (calcium flux) [2]: no agonist activity
Structure (SMILES): Cc1noc(-c2ccc(CSCCC(=O)O)cc2)c1NC(=O)O[C@@H](C)c1ccccc1Cl [Debio 0719-425(S)]

Structure (SMILES): Cc1noc(-c2ccc(CSCCC(=O)O)cc2)c1NC(=O)O[C@H](C)c1ccccc1Cl [Debio 0719]
IC50 [3]: 660 nM
potency relative to Ki16425 at inhibiting LPA1-induced calcium flux ([1]; ratio of IC50 values): 2 fold
IC50 [1]: 60 nM
inhibition of number of lung metastasis foci ([4]; 50 mg/kg per os twice daily, day 0 to 14, sacrifice day 35, p=0.022): 62%
inhibition of total area of lung metastases ([4]; 50 mg/kg per os twice daily, day 0 to 14, sacrifice day 35, p=0.029): 89%
tolerability (mouse weight gain, deleterious effects) ([4]; 25 and 50 mg/kg per os twice daily, day 0 to 14, female BALB/c mice): well tolerated; also recorded: did not induce noticeable deleterious effects
burden (weight) of resected primary tumors vs untreated ([4]; 25 and 50 mg/kg per os twice daily, day 0 to 14, tumors resected day 14): no difference
rescue of 4T1-DTCs from bone marrow ([4]; either high or low dose, day 0 to 14, sacrifice day 35): not able to rescue any 4T1-DTCs
reduction in the area of lung metastasis foci ([4]; lower dosing (25 mg/kg per os twice daily), day 0 to 14, p=0.053): did not reach statistical significance
expression of mitotic marker Ki-67 in primary tumors vs untreated ([4]; per os twice daily, day 0 to 14, immunohistochemistry): similar
agonist activity at the LPA1 receptor (calcium flux) [2]: no agonist activity; also recorded: did not demonstrate any agonist effects
number of 4T1-DTCs rescued from bone marrow vs vehicle [5]: no statistically significant difference
LPA-induced 4T1 cell invasion [6]: dose-dependently blocked
tolerability after oral exposure [7]: well tolerated
Plasma clearance ([7]; intravenous 5 mg/kg): 111 mL/min/kg
Time to maximum concentration ([7]; intravenous 5 mg/kg): 0.08 h
plasma concentration by 4 h ([7]; intravenous 5 mg/kg): ~ 1 nM
Bioavailability ([7]; oral 50 mg/kg): 14.41 % EF
Time to maximum concentration ([7]; oral 50 mg/kg): 0.25 h
plasma concentration by 8 h ([7]; oral 50 mg/kg): ~ 10 nM
time of peak plasma concentration ([7]; oral 50 mg/kg): 15 min
oral bioavailability ([7]; oral 50 mg/kg, no unit in text): 14.41

IC50 [3]: 2300 nM
IC50 [1]: 130 nM
agonist activity at the LPA1 receptor (calcium flux) [2]: no agonist activity
Structure (SMILES): Cc1noc(-c2ccc(CSCCC(=O)O)cc2)c1NC(=O)OC(C)c1ccccc1Cl (centres unmarked) [Ki16425, reference compound]
progression of bone metastases [8]: inhibits efficiently the progression of bone metastases

EC50 ([2]; read-out: EC50, stimulation of calcium flux): 490 nM
Structure (SMILES): CCCCCCCC/C=C\CCCCCCCC(=O)OC[C@@H](O)COP(=O)(O)O [oleoyl LPA, Lysophosphatidic acid (LPA, Oleoyl C18:1), reference compound]
